# Most compounds without a hit are left out; they make up all but 10% or so of the library.
# WT yeast gro inh: growth inhibition of WT yeast, mitochondrial fusion screen | mitochondrial fusion phenotypic screen, WT strain | inhibition, % at 10 µM | hit rate 2.1% among 190,000; in the data active means inhibition above about 58%; tested in S. cerevisiae
# Diaphorase act: diaphorase activation or chemical reduction counter-screen; Diaphorase/resazurin coupled assay, resorufin fluorescence, 16 min; active compounds read high; 1 = vehicle wells, 0 = NADH-free wells; hit rate 0.005% among 190,000; AID 1229; activation factor at 20 µM;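 active means diaphorase activity raised at least twofold by the compound at 20 µM; inactive means activation factor below 2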
#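 Test system: Clostridium kluyveri diaphorase, purified enzyme; input: enzyme 0.07 U/mL final; buffer or medium: 50 mM HEPES pH 7.4 with 4.542 mM MgCl2, 0.005% Tween 20; also added: 0.114 mM NADH and 0.1 mM resazurin, final amounts; schedule: 16 min enzyme reaction, ambient temperature; technique: fluorescence of resorufin, 544 nm excitation, 590 nm emission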
# Lmaj promast: reduces viability of Leishmania major promastigotes. resazurin fluorescence viability. inhibition, % at 10 µM. hit rate 9% among 200,000; in the data active means inhibition above about 50%;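 further: promastigotes grown with compound for 44 hours at 28 °C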
# PMI act hi M6P: activators of human phosphomannose isomerase at near-saturating mannose 6-phosphate. P34949. coupled PMI enzyme assay, resazurin fluorescence, 20 min; active compounds read high; 1 = untreated enzyme, 0 = substrate-free blank. activation factor at 20 µM. hit rate 0.34% among 190,000;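 active means activation factor of 2 or more at 20 µM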
# Target sequence (P34949 whole entry, looked up): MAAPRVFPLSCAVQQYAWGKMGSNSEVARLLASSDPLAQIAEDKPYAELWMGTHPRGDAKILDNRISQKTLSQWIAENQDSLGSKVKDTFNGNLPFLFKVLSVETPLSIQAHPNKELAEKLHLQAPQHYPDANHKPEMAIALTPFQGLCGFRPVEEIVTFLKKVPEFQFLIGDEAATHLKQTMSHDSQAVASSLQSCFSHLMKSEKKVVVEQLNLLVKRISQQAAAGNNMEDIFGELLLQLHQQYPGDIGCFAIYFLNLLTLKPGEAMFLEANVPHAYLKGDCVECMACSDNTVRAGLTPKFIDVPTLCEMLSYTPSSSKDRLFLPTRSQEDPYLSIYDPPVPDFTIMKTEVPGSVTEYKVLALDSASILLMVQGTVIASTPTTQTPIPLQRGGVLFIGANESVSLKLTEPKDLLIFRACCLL
#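 assay system = human phosphomannose isomerase with PGI, G6PDH, diaphorase coupling enzymes | quantity = 15 ng/mL PMI | incubation = enzyme reaction with compound 20 min at room temperature | medium = HEPES pH 7.4 buffer with MgCl2 and Tween-20 | compound dosing = one concentration, 20 µM, in 1% DMSO | measured by = Diaphorase-driven resazurin-to-resorufin fluorescence, excitation 544, emission 590 nm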
# PMI activator: increases human mannose-6-phosphate isomerase activity. purified human PMI, coupled resazurin fluorescence, 20 min; active compounds read high; 1 = vehicle control, 0 substrate-free wells. hit rate 0.005% among 190,000. activation factor at 20 µM. P34949. AID 1214;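 active means activation factor of 2 or more at 20 µM, relative to plate controls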
# The depositor's hits bear a star; x = no result given.
SMILES,WT yeast gro inh,Diaphorase act,Lmaj promast,PMI act hi M6P,PMI activator
COC(=O)CCC(=O)Nc1cc(S(=O)(=O)Nc2ccc(Cl)cc2)ccc1N1CCOCC1,14.1,0.9,-3.7,0.9,0.8
Cc1ccc2nc(SCc3cn4cccnc4n3)[nH]c2c1,-9.3,0.8,-5.2,1,0.9
CC(C)(C)C(=O)/C=C/Nc1ccccc1O,57.4,0.8,98.3*,0.9,0.9
Cc1ccnc(N2CCC(C(=O)NNC(=O)COc3cccc4ccccc34)CC2)n1,2.3,1,-8.9,1,0.9
O=[N+]([O-])c1cc(S(=O)(=O)Nc2ccccc2)ccc1N1CCN(c2ccccc2)CC1,33.1,0.8,88.4*,0.8,0.8
O=C(O)CCNc1nc(-c2ccccc2)nc2ccccc12,-1.3,0.9,11.7,0.9,0.9
O=C(Nc1nnc(C(F)(F)F)s1)c1ccc(Br)s1,63.0*,0.9,10.0,1.1,1.2
CN1C=CC=C/C1=C1\SC(=S)N(c2ccccc2)C1=O,66.0*,1,3.2,1,1
CCCCNCc1cc(Cl)c(OCCC)c(OCC)c1,-2.4,1.1,90.3*,1,1
CC1(C)CC(=O)C(C=NCC2CCN(C(=O)Cc3ccccc3)CC2)=C(O)C1,-4.2,0.9,-2.6,0.9,0.9
Cc1ccc(Cl)cc1NC(=O)COC(=O)c1ccc(COc2ccc3c(C)cc(=O)oc3c2)cc1,12.5,0.8,54.5*,1,0.9
O=C(CC(=O)c1ccccc1)Nc1cccnc1Cl,-9.9,0.9,1.5,0.9,0.9
CC1CC(C)CN(c2ccc([N+](=O)[O-])nc2)C1 (stereo not given),8.2,0.9,9.6,0.5,0.9
CN(C)Cc1c(-c2ccc(Cl)cc2)nc2ccc(Cl)cn12,16.3,1,68.1*,1,1
CCc1ccc2c(c1)C(c1ccc([N+](=O)[O-])cc1)=NNC(c1ccc(C)cc1)=N2,2.6,1,85.0*,0.9,0.9
O=[N+]([O-])c1ccc(/C=N/Nc2nc(N3CCCCC3)nc(N3CCCCC3)n2)cc1,49.0,0.9,53.5*,0.9,0.9
O=C(NOC(=O)c1ccccc1Cl)c1cccs1,45.0,0.9,1.5,1,1
CCCOc1ccc2oc(=O)c3c(c2c1)CCCN3C(=O)CN(C)Cc1ccccc1,-6.9,0.8,58.1*,0.9,0.9
Cc1ccccc1C(=O)NC1CCN(CC(=O)Nc2ccc3c(c2)OCCO3)CC1,-3.4,1,90.2*,1.1,1.1
Cc1c(Cl)cccc1NC(=S)N1CCC(N(C)CC2CCCO2)CC1 (stereo not given),-7.6,1,83.5*,1,1.1
CCc1ccc(OCC(=O)N(CC)CC)cc1,-25.9,0.9,-6.8,0.9,0.9
C=CCc1ccccc1OCCCCN1CCCC1,-17.4,0.9,76.7*,1,0.9
COc1ccc(Br)cc1CN(C)CC(=O)Nc1ccccc1Cl,67.1*,0.8,-1.3,0.9,0.8
O=C(CSc1nnc(-c2ccccc2Cl)o1)Nc1ccccn1,-0.1,0.9,1.3,1,1
Cc1cc(C)nc(SCC(CSc2nc(C)cc(C)n2)C(=O)O)n1,-4.1,0.9,-1.2,0.9,0.9
SMILES,WT yeast gro inh,Diaphorase act,Lmaj promast,PMI act hi M6P,PMI activator
C=CCN1C(c2ccc(Br)cc2)=CS/C1=C(/C#N)c1nnc(N2CCOCC2)n1-c1ccccc1,3.7,0.9,56.2*,0.9,0.9
O=C1CN(C(=O)c2cc([N+](=O)[O-])ccc2Cl)C(c2ccc(F)cc2)c2cc(F)ccc2N1 (stereo not given),19.6,0.9,79.3*,1,1.1
CCOC(=O)c1cnc2ccc(C(=O)OC)cc2c1Nc1ccc(C(=O)O)cc1,-3.0,0.8,10.6,0.9,1
S=C(c1ccc(-c2cc(Cl)ccc2Cl)o1)N1CCOCC1,32.8,0.7,-8.1,1.1,0.9
CN(CC(=O)c1c(N)n(C)c(=O)n(C)c1=O)c1ccccc1,-32.4,1,-4.5,1.1,1.3
COc1cc(/C=C/C(=O)OCC(=O)N2CCC(Cc3ccccc3)CC2)ccc1O,54.3,0.8,0.0,0.8,0.8
O=C(CSc1cc(Cl)ccc1Cl)NC1CCCc2ccccc21 (stereo not given),-9.5,1.1,56.8*,1.1,1.1
CN1CCN(c2ccc(NC(=O)COc3ccccc3Cl)cc2)CC1,-14.0,1,100.4*,0.9,0.8

# Assay outcomes from PubChem.
